Compounds with a hit are over-represented: about 5.5% of the library has one in this group of screens.
E coli WT exp – blocks growth of wild type E. coli BW25113 | growth inhibition, % at 100 µM | OD600 absorbance | 98,000 tested, 0.15% active;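 active = growth inhibition above about 50% at one test dose, limit read from the data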;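 note: growth measured after 20 h incubation at 37 °C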
PLAP activator – human PLAP activation; 96,000 tested, 1.2% active; purified PLAP enzyme, luminescent substrate read-out; active compounds read high; P05187; AID 696; activation fold at 20 µM; in the data active = activation fold above about 2
PostGolgi yeast – growth inhibition of a yeast mutant, post-Golgi transport screen. post-Golgi transport phenotypic cell assay. inhibition, % at 10 µM. 98,000 tested, 0.9% active. AID 739;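 note: yeast cells grown in 1536-well plates; yeast grown about 18 h at 30C before absorbance read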
tolC growth inh – blocks growth of E. coli BW25113 tolC mutant | 65,000 tested, 2.2% active | OD615 | AID 573 | growth inhibition, % at 10 µM (by protocol);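 active = growth inhibition at or above a cutoff equal to the mean over every tested compound plus 3 SD, cut at about 60% in these data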;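 note: growth measured after 20 h incubation at 37 °C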
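Assay system: tolC-deleted E. coli BW25113. Medium: kanamycin-containing LB broth (50 µg/mL). Dosing: 10 µM final, single dose. Timing: bacterial growth with compound for 20 h at 37 °C. Detection: A615 absorbance measurement. Read-out basis: growth inhibition in percent.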
HePTP inh – inhibitors of human HePTP phosphatase | P35236 | recombinant HePTP phosphatase activity, OD absorbance | inhibition, % at 20 µM | 110,000 tested, 0.64% active; in the data active = inhibition above about 50%;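 note: plate controls were vehicle for no effect and reference inhibitor for full effect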
Target sequence (P35236 whole entry, looked up): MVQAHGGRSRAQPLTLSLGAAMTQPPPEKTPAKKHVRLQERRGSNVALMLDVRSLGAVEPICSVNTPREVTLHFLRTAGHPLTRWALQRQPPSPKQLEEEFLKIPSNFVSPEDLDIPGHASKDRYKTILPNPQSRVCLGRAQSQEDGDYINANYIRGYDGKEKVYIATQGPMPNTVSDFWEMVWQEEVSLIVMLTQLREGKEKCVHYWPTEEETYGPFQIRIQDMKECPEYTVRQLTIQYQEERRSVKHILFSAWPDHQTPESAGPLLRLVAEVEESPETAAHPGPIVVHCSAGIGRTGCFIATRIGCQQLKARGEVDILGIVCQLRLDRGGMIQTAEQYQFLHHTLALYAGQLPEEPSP
PostGolgi ctrl – yeast control strain growth, post-Golgi counter-screen; efflux-deficient yeast background strain, growth absorbance A615, 16 h; inhibition, % at 10 µM; 98,000 tested, 5% active
* = called active by the depositor. Cut-off read from the data, not from the text of the source, unless noted: active = inhibition above about 30%; inactive = the rest.

What do the screens show for `C=CCSc1nc2sc3c(c2c(=O)n1CCc1ccccc1)CC(C)(C)OC3`?
HePTP inh: -10

What do the screens show for `COc1ccc(OC)c(NC(=O)/C=C/c2ccc(OC)c(OC)c2)c1`?
HePTP inh: 7

What do the screens show for `COc1ccc2c(c1)/C(=N\OC(=O)c1ccc(OC)c([N+](=O)[O-])c1)CCC2`?
HePTP inh: -8

How did O=Nc1c(O)n(Cc2ccc(Cl)cc2Cl)c2ccccc12 do in these assays?
E coli WT exp: 7; PLAP activator: 1; PostGolgi yeast: 34*; PostGolgi ctrl: 65*

What do the screens show for `O=S(=O)(c1ccc2ccccc2c1)N(CC(O)COCc1ccco1)c1ccccc1` (stereo unspecified)?
E coli WT exp: -2; PLAP activator: 1.1; PostGolgi yeast: 20; PostGolgi ctrl: 31*

Results for O=C(NCc1ccco1)c1nc2c(nnn2Cc2cccc(Cl)c2)c(=O)[nH]1 ?
E coli WT exp: 7; PLAP activator: 1.4; PostGolgi yeast: -10; PostGolgi ctrl: 3

How did CCOc1ccc2oc(=O)cc(C)c2c1 do in these assays?
E coli WT exp: 6; PLAP activator: 0.9; PostGolgi yeast: 4; HePTP inh: 2; PostGolgi ctrl: 36*

Results for COc1ccc(/C=C2/SC(=S)N(CC(=O)Nc3ccc(O)cc3)C2=O)cc1OC ?
HePTP inh: 9

What do the screens show for `CCCCOc1cc(C)nc(NCc2ccccc2)n1`?
E coli WT exp: 5; PLAP activator: 1.2; PostGolgi yeast: 28; tolC growth inh: 67*; HePTP inh: -1; PostGolgi ctrl: 38*

Results for CCNC(=S)NNC(=O)c1cc(-c2ccccc2C)nc2ccccc12 ?
E coli WT exp: -5; PLAP activator: 1.2; PostGolgi yeast: -4; PostGolgi ctrl: 13

How did O=C(NC(NNc1ccc([N+](=O)[O-])cc1)(C(F)(F)F)C(F)(F)F)c1ccccc1Cl do in these assays?
E coli WT exp: 1; PLAP activator: 1.1; PostGolgi yeast: 1; PostGolgi ctrl: 44*

Results for CC(=O)Nc1cccc(Oc2nc(C)cc(C)c2C#N)c1 ?
E coli WT exp: 0; PLAP activator: 1; PostGolgi yeast: -5; tolC growth inh: 3; HePTP inh: 11; PostGolgi ctrl: 32*

What do the screens show for `Cc1c(Cl)c(=O)oc2cc(OCC(=O)c3ccc(Cl)cc3)ccc12`?
HePTP inh: 0

Results for c1ccc(-c2nn3c(C4CCCCC4)nnc3s2)nc1 ?
E coli WT exp: -3; PLAP activator: 1; PostGolgi yeast: 19; tolC growth inh: -11; HePTP inh: -1; PostGolgi ctrl: -2

What do the screens show for `CC1CCCN(S(=O)(=O)c2ccc(NC(=O)c3cccc(-n4cnnn4)c3)cc2)C1` (stereo unspecified)?
E coli WT exp: -10; PLAP activator: 1.2; PostGolgi yeast: 11; tolC growth inh: 73*; HePTP inh: 10; PostGolgi ctrl: 5

Results for C=CCn1c(SCc2ccc(C(=O)OC)cc2)nc2sc(C)c(C)c2c1=O ?
HePTP inh: 3

Results for COc1ccc(OC)c(/C=C2/C(=O)N(c3ccc(C)cc3)N=C2C)c1 ?
HePTP inh: -6

How did O=C(c1n[nH]c(=O)c2ccccc12)N1CCN(C2c3ccccc3-c3ccccc32)CC1 do in these assays?
E coli WT exp: -6; PLAP activator: 1; PostGolgi yeast: 12; tolC growth inh: 21; HePTP inh: 12; PostGolgi ctrl: 33*

What do the screens show for `CCOC(=O)c1cnc(Nc2nc3ccccc3o2)nc1CN1CCN(c2ccccc2)CC1`?
tolC growth inh: 4; HePTP inh: -5

What do the screens show for `CCCCn1c(SCC(=O)Nc2nc(C)cs2)nnc1-c1cccnc1`?
E coli WT exp: 1; PLAP activator: 1.1; PostGolgi yeast: -5; tolC growth inh: -10; HePTP inh: 10; PostGolgi ctrl: 39*

Results for O=C(N/N=C/C1CCCCC1)c1cc(Cl)ccc1O ?
E coli WT exp: 50*; PLAP activator: 0.8; PostGolgi yeast: -8; PostGolgi ctrl: 0

How did CC(=O)c1c(C)oc2c(Br)cc(NS(=O)(=O)c3ccc(Cl)cc3)cc12 do in these assays?
HePTP inh: -1

How did Cc1ccc(-c2nnc(N3CCN(c4ccccn4)CC3)c3ccccc23)cc1 do in these assays?
E coli WT exp: -4; PLAP activator: 0.9; PostGolgi yeast: 0; tolC growth inh: 100*; HePTP inh: 16; PostGolgi ctrl: 57*

How did CC(C)COC(=O)NCCOC(=O)Nc1cccc(Cl)c1 do in these assays?
E coli WT exp: 25; PLAP activator: 0.8; PostGolgi yeast: -6; tolC growth inh: 89*; HePTP inh: 6; PostGolgi ctrl: 7

What do the screens show for `CCCc1cc2c(-c3ccccc3)cc(=O)oc2cc1OC(C)C(=O)OC` (stereo unspecified)?
HePTP inh: 3

How did CCCC(O)(c1ccc(Cl)cc1)C(CN1CCOCC1)c1ccccc1 (stereo unspecified) do in these assays?
E coli WT exp: 1; PLAP activator: 1.7; PostGolgi yeast: 1; PostGolgi ctrl: 50*

How did C=CCn1c(=S)[nH]c2sc3c(c2c1=O)CCC(C)C3 (stereo unspecified) do in these assays?
HePTP inh: 8

What do the screens show for `O=C(OCn1ncc(Cl)c(Cl)c1=O)c1ccc(C(F)(F)F)cc1`?
E coli WT exp: 8; PLAP activator: 1.1; PostGolgi yeast: 109*; PostGolgi ctrl: 68*

Results for CCOC(=O)c1c(-c2ccccc2)nnn1-c1nc(OCC)nc(N2CCCCC2)n1 ?
E coli WT exp: 2; PLAP activator: 1.4; PostGolgi yeast: 1; tolC growth inh: 75*; HePTP inh: 7; PostGolgi ctrl: 7

What do the screens show for `CCn1c(SCC(=O)N2CCCc3ccccc32)nnc1-c1ccco1`?
E coli WT exp: -2; PLAP activator: 1.4; PostGolgi yeast: 49*; tolC growth inh: 2; HePTP inh: -9; PostGolgi ctrl: 1

How did O=C(CSc1nnnn1C1CCCCC1)Nc1nc2c(s1)CCCC2 do in these assays?
E coli WT exp: 3; PLAP activator: 1.2; PostGolgi yeast: 18; tolC growth inh: 98*; HePTP inh: 1; PostGolgi ctrl: 12

What do the screens show for `O=C1c2ccccc2C(O)(Cc2ccccc2)N1CCCN1CCOCC1` (stereo unspecified)?
E coli WT exp: 5; PLAP activator: 1.4; PostGolgi yeast: -6; tolC growth inh: -19; HePTP inh: 4; PostGolgi ctrl: 8

How did COc1ccc(-n2c(O)c(C=Nc3cc(OC)c(OC)c(OC)c3)c(=O)[nH]c2=O)cc1 do in these assays?
HePTP inh: 0

Results for O=C(NCC(=O)N1CCC(N2CCCCC2)CC1)C1CCCCC1 ?
E coli WT exp: 6; PLAP activator: 1.4; PostGolgi yeast: -11; tolC growth inh: -13; HePTP inh: -5; PostGolgi ctrl: 30*

Results for Cc1nnc(SCc2nnc(-c3ccccc3Br)o2)n1-c1ccccc1 ?
E coli WT exp: 2; PLAP activator: 1.5; PostGolgi yeast: -2; tolC growth inh: 5; HePTP inh: 7; PostGolgi ctrl: -4

What do the screens show for `O=C(Nc1ccc2oc(-c3cccc(Cl)c3Cl)nc2c1)c1ccco1`?
HePTP inh: 101*
